The target in assay [1] is PP1C (Homo sapiens, UniProt P62136). Kind of assay: Radiolabeled phosphoprotein substrate confirmation assay. Type of assay: biochemical. The essentials:
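Purified PP1C catalytic subunit (working stock kept at −20 °C in tris with 50% glycerol, 2 mM DTT, 0.1 mg/mL BSA, 2 mM MnCl₂) was assayed in single tubes against [³²P]- or [³³P]-phosphorylase A in HEPES pH 7.0 PP1C buffer (BSA, Triton X-100, DTT, ascorbate, MnCl₂). Liberated labelled orthophosphate was quantified and expressed as percentage of DMF-vehicle control activity; serial dilutions, n = 3.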

The target in assay [2] is T1, PP5C (Homo sapiens, UniProt P53041).
T1 sequence (P53041 1-499): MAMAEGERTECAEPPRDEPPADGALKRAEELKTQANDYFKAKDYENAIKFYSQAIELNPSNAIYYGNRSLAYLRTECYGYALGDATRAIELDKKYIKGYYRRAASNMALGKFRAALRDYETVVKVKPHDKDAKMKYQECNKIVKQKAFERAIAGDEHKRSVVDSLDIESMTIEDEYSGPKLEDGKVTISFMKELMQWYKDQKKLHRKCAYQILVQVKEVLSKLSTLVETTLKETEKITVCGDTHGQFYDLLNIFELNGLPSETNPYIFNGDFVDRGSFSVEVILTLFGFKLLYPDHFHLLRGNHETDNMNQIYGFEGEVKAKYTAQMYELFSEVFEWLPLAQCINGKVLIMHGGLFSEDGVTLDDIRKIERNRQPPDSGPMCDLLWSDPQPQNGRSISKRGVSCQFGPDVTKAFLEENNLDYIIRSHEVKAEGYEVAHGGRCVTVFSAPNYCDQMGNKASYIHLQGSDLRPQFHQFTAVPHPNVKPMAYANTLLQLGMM
The assay is described as follows: PP5C OMFP FLINT inhibition assay, 1536-well uHTS format. Type of assay: biochemical.

The next assay has as its system PP4C. The settings on record: read-out: IC50, PP4C; ref [4],[6]; cited from earlier work.
For assay [3], the system named is PP5C. The following applies: read-out: IC50, PP5C; ref [4],[6]; cited from earlier work.
The next assay relates to PP2AC. The following applies: read-out: IC50, PP2AC; ref [4],[6]; cited from earlier work.
Assay [4] concerns PP1C. The following applies: read-out: IC50, PP1C; ref [4],[6]; cited from earlier work.

The structures appear in SMILES notation. A value given as a limit tells only on which side of the number the result lay.

Chain of PP1C (Homo sapiens, UniProt P62136) (P62136 whole entry): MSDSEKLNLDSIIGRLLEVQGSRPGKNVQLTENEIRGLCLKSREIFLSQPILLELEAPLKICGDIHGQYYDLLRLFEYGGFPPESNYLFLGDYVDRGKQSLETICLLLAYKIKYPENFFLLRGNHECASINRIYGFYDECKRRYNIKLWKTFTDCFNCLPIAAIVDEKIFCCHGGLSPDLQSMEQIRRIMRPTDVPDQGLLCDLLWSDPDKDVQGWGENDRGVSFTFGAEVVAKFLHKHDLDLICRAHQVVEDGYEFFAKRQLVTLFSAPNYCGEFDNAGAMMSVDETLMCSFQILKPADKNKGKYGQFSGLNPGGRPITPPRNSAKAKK

Broadly, the IC50 is the concentration that inhibits the measured activity by half. In turn, `COc1ccc(NC(=O)C2C3CCC(O3)C2C(=O)O)c(OC)c1` (stereo not drawn) [SID 93617938, 3-{[(2,4-dimethoxyphenyl)amino]carbonyl}−7-oxabicyclo[2.2.1]heptane-2-carboxylic acid] returned a 50% inhibitory concentration (IC50) against PP1C [1] of 18.9 µM.
In the case of `C[C@@]12C(=O)OC(=O)[C@]1(C)[C@H]1CC[C@@H]2O1` [cantharidin], the concentration for half-maximal inhibition (IC50) against PP5C [2] was 0.52 µM.
Regarding `C[C@@](O)(/C=C/[C@H]1CC=CC(=O)O1)[C@@H](C[C@@H](O)\C=C/C=C\C=C\CO)OP(=O)(O)O` [fostriecin], the IC50 in the assay with PP4C is less than 0.002 µM; in the assay on PP5C [3] it was greater than 70 µM; in the assay with PP2AC, less than 0.002 µM; with PP1C [4], greater than 70 µM.

Source of the values: paper PMC8041090 (SLAS discovery : advancing life sciences R & D, 2016).
